In data set [1] the test system is ASPC1. The experiment in a line: Growth inhibition. The format is cell-based, human. To be noted: ASPC1, pancreatic cancer, K-Ras G12D. Put shortly:
(§1)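 Cancer cell lines were treated with test compound for growth inhibition. Each GI50 is the average of three independent experiments, each run in duplicate.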

Data set [2] relates to HCT116. The experiment in a line: Growth inhibition. The format is cell-based, human. The following applies: HCT116, colon cancer, K-Ras G13D. Put shortly:
as §1

Data set [3] concerns HME1. The experiment in a line: Growth inhibition. The format is cell-based, human. The following applies: HME1, normal mammary epithelial cells, K-Ras WT. Put shortly:
(§2)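 GI50 determined for growth of the test compound's target cells; values averaged across three independent experiments, each run in duplicate.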

Data set [4] deals with NCI-H23. The experiment in a line: Growth inhibition. The format is cell-based, human. To be noted: NCI-H23, lung cancer, K-Ras G12C. The essentials: as §1
Data set [5] concerns MCF10A. Put plainly: Growth inhibition. The format is cell-based, human. The following applies: normal mammary epithelial cells, K-Ras WT. Put shortly:
as §2

Data set [6] deals with T1, SIRT3 (Homo sapiens, UniProt Q9NTG7).
T1 sequence (Q9NTG7 1-399): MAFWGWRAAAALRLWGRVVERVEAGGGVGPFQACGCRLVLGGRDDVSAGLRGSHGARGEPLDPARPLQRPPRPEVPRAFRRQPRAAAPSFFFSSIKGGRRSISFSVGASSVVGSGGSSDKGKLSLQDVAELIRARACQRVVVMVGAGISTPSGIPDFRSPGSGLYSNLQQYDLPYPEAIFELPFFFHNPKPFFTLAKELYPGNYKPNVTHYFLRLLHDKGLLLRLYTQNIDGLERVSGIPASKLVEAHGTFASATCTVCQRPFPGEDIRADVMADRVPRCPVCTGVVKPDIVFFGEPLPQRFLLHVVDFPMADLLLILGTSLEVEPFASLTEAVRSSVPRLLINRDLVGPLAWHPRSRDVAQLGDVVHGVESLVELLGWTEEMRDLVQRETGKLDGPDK
The experiment in a line: In vitro SIRT3 deacetylation inhibition, H3K9-Ac peptide substrate. Format: biochemical. The following applies: read-out: SIRT3 Deacetylation IC50, with 15 min pre-incubation. Put shortly:
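The enzyme was pre-incubated with NAD and test compound for 15 min, then substrate was added to start the deacetylation reaction. IC50 was determined under these pre-incubation conditions.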

The test system of data set [7] is MDA-MB-231. Put plainly: Growth inhibition. The format is cell-based, human. To be noted: MDA-MB-231, breast cancer, K-Ras G13D. Put shortly: as §1

For orientation: GI50 means the concentration giving 50% growth inhibition. A high value points to less potent growth inhibition. Usually IC50 stands for the concentration needed to halve the response being measured.

On to `CCCCCCCCCCCCCC(=S)NCCCCC(NC(=O)OCc1ccccc1)C(=O)Nc1ccccc1` (stereo not shown) [TM], for which the GI50 in data set [1] was 24 ± 5 µM; in data set [2], 19 ± 1 µM; in data set [3] it was over 50 µM; in data set [4] it was 29 ± 6 µM; in data set [5] it was over 50 µM; in data set [7], 13 ± 4 µM. In data set [6], the IC50 was over 50 µM.

The values are drawn from paper PMC6452895 (ChemMedChem, 2019).
